Assay results published in ChEMBL document CHEMBL1629686, “Substrate selectivity and a novel role in inhibitor discrimination by residue 237 in the KPC-2 beta-lactamase” (Antimicrob Agents Chemother, 2010).
Converted amounts (≈) assume the structure as drawn.

What was measured:
Escherichia coli [1] = assay: Antimicrobial activity against Escherichia coli DH10B harboring beta-lactamase KPC-2 T237V mutant by agar dilution method; format: functional; conditions: K-12 DH10B
How it was run: (§1)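 LB agar dilution MICs followed CLSI criteria, with inocula applied by Steers replicator. […] Piperacillin-tazobactam was tested at an 8:1 ratio. Wild-type and mutant blaKPC-2 were carried on pBC SK(+), or wild type on pBR322-catI, in E. coli DH10B.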

Escherichia coli [2] = assay: Antimicrobial activity against Escherichia coli DH10B harboring beta-lactamase KPC-2 T237Q mutant by agar dilution method; format: functional; conditions: K-12 DH10B; how it was run: as §1
Escherichia coli [3] = assay: Antimicrobial activity against Escherichia coli DH10B harboring beta-lactamase KPC-2 T237P mutant by agar dilution method; format: functional; conditions: K-12 DH10B; how it was run: as §1
Escherichia coli [4] = assay: Antimicrobial activity against Escherichia coli DH10B harboring beta-lactamase KPC-2 T237W mutant by agar dilution method; format: functional; conditions: K-12 DH10B; how it was run: as §1
Klebsiella pneumoniae [5] = assay: Antimicrobial activity against Klebsiella pneumoniae 1534 expressing beta-lactamase KPC-2 by agar dilution method; format: functional
How it was run: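 MICs were determined by LB agar dilution following CLSI criteria, with a Steers replicator. […] Piperacillin-tazobactam was kept at an 8:1 ratio.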

Escherichia coli [6] = assay: Antimicrobial activity against Escherichia coli DH10B harboring beta-lactamase KPC-2 T237C mutant by agar dilution method in presence of beta-lactamase inhibitor clavulanic acid; format: functional; conditions: K-12 DH10B
How it was run: (§2)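 LB agar dilution MICs per CLSI criteria, inoculated with a Steers replicator. […] Strains: E. coli DH10B alone, DH10B carrying empty pBC SK(+), or DH10B carrying pBC SK(+)-blaKPC-2 position 237 variants made by site-saturation mutagenesis and confirmed by sequencing. Plasmid selection used 20 mg/liter chloramphenicol.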

Escherichia coli [7] = assay: Antimicrobial activity against Escherichia coli DH10B harboring beta-lactamase KPC-2 T237L mutant by agar dilution method; format: functional; conditions: K-12 DH10B; how it was run: as §1
Klebsiella pneumoniae [8] = assay: microbe, parasite or virus in culture; conditions: 1534
Escherichia coli [9] = assay: Antimicrobial activity against Escherichia coli DH10B harboring beta-lactamase KPC-2 T237G mutant by agar dilution method in presence of beta-lactamase inhibitor Sulbactam; format: functional; conditions: K-12 DH10B
How it was run: (§3)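 LB agar dilution MICs by CLSI criteria, applied with a Steers replicator. […] Hosts were E. coli DH10B carrying pBC SK(+) with wild-type blaKPC-2 or a position 237 variant.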

Escherichia coli [10] = assay: Antimicrobial activity against Escherichia coli DH10B harboring plasmid […] by agar dilution method; format: functional; conditions: K-12 DH10B; how it was run: as §1
Escherichia coli [11] = assay: Antimicrobial activity against Escherichia coli DH10B harboring beta-lactamase KPC-2 T237F mutant by agar dilution method; format: functional; conditions: K-12 DH10B; how it was run: as §1
Escherichia coli [12] = assay: Antimicrobial activity against Escherichia coli DH10B harboring beta-lactamase KPC-2 T237E mutant by agar dilution method in presence of beta-lactamase inhibitor clavulanic acid; format: functional; conditions: K-12 DH10B; how it was run: as §3
Escherichia coli [13] = assay: Antimicrobial activity against Escherichia coli DH10B harboring plasmid pBR322-catI carrying beta-lactamase KPC-2 by agar dilution method; format: functional; conditions: K-12 DH10B; how it was run: as §1
Escherichia coli [14] = assay: Antimicrobial activity against Escherichia coli DH10B by agar dilution method; format: functional; conditions: K-12 DH10B; how it was run: as §1
Escherichia coli [15] = assay: Antimicrobial activity against Escherichia coli DH10B harboring beta-lactamase KPC-2 T237K mutant by agar dilution method; format: functional; conditions: K-12 DH10B; how it was run: as §1
Escherichia coli [16] = assay: Antimicrobial activity against Escherichia coli DH10B harboring beta-lactamase KPC-2 T237N mutant by agar dilution method; format: functional; conditions: K-12 DH10B; how it was run: as §1
Escherichia coli [17] = assay: Antimicrobial activity against Escherichia coli DH10B harboring beta-lactamase KPC-2 T237S mutant by agar dilution method in presence of beta-lactamase inhibitor Sulbactam; format: functional; conditions: K-12 DH10B; how it was run: as §3
Escherichia coli [18] = assay: Antimicrobial activity against Escherichia coli DH10B harboring beta-lactamase KPC-2 T237K mutant by agar dilution method in presence of beta-lactamase inhibitor clavulanic acid; format: functional; conditions: K-12 DH10B; how it was run: as §2
Escherichia coli [19] = assay: Antimicrobial activity against Escherichia coli DH10B harboring beta-lactamase KPC-2 T237I mutant by agar dilution method in presence of beta-lactamase inhibitor Sulbactam; format: functional; conditions: K-12 DH10B; how it was run: as §3
Escherichia coli [20] = assay: Antimicrobial activity against Escherichia coli DH10B harboring beta-lactamase KPC-2 T237D mutant by agar dilution method; format: functional; conditions: K-12 DH10B; how it was run: as §1
Escherichia coli [21] = assay: Antimicrobial activity against Escherichia coli DH10B harboring beta-lactamase KPC-2 T237A mutant by agar dilution method; format: functional; conditions: K-12 DH10B; how it was run: as §1
Escherichia coli [22] = assay: Antimicrobial activity against Escherichia coli DH10B harboring beta-lactamase KPC-2 T237V mutant by agar dilution method in presence of beta-lactamase inhibitor clavulanic acid; format: functional; conditions: K-12 DH10B; how it was run: as §3
Escherichia coli [23] = assay: Antimicrobial activity against Escherichia coli DH10B harboring beta-lactamase KPC-2 T237S mutant by agar dilution method; format: functional; conditions: K-12 DH10B; how it was run: as §1
Escherichia coli [24] = assay: Antimicrobial activity against Escherichia coli DH10B harboring beta-lactamase KPC-2 T237R mutant by agar dilution method; format: functional; conditions: K-12 DH10B; how it was run: as §1
Escherichia coli [25] = assay: Antimicrobial activity against Escherichia coli DH10B harboring beta-lactamase KPC-2 T237Y mutant by agar dilution method; format: functional; conditions: K-12 DH10B; how it was run: as §1
Escherichia coli [26] = assay: Antimicrobial activity against Escherichia coli DH10B harboring beta-lactamase KPC-2 T237H mutant by agar dilution method; format: functional; conditions: K-12 DH10B; how it was run: as §1
Escherichia coli [27] = assay: Antimicrobial activity against Escherichia coli DH10B harboring plasmid pBC SK(+) carrying wild type beta-lactamase KPC-2 by agar dilution method; format: functional; conditions: K-12 DH10B; how it was run: as §1
Escherichia coli [28] = assay: Antimicrobial activity against Escherichia coli DH10B harboring beta-lactamase KPC-2 T237E mutant by agar dilution method; format: functional; conditions: K-12 DH10B; how it was run: as §1
Escherichia coli [29] = assay: Antimicrobial activity against Escherichia coli DH10B harboring beta-lactamase KPC-2 T237G mutant by agar dilution method; format: functional; conditions: K-12 DH10B; how it was run: as §1
Escherichia coli [30] = assay: Antimicrobial activity against Escherichia coli DH10B harboring beta-lactamase KPC-2 T237C mutant by agar dilution method; format: functional; conditions: K-12 DH10B; how it was run: as §1
Escherichia coli [31] = assay: Antimicrobial activity against Escherichia coli DH10B harboring beta-lactamase KPC-2 T237I mutant by agar dilution method; format: functional; conditions: K-12 DH10B; how it was run: as §1
Escherichia coli [32] = assay: Antimicrobial activity against Escherichia coli DH10B harboring beta-lactamase KPC-2 T237M mutant by agar dilution method; format: functional; conditions: K-12 DH10B; how it was run: as §1
Escherichia coli [33] = assay: Antimicrobial activity against Escherichia coli DH10B harboring beta-lactamase KPC-2 T237I mutant by agar dilution method in presence of beta-lactamase inhibitor Tazobactam; format: functional; conditions: K-12 DH10B
How it was run: (§4)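 LB agar dilution MICs by CLSI criteria, inoculated with a Steers replicator. […] Strains were E. coli DH10B with or without pBC SK(+) carrying wild-type blaKPC-2 or a position 237 variant.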

Escherichia coli [34] = assay: Antimicrobial activity against Escherichia coli DH10B harboring beta-lactamase KPC-2 T237N mutant by agar dilution method in presence of beta-lactamase inhibitor Tazobactam; format: functional; conditions: K-12 DH10B; how it was run: as §4
Escherichia coli [35] = assay: Antimicrobial activity against Escherichia coli DH10B harboring beta-lactamase KPC-2 T237G mutant by agar dilution method in presence of beta-lactamase inhibitor Tazobactam; format: functional; conditions: K-12 DH10B; how it was run: as §4
Escherichia coli [36] = assay: Antimicrobial activity against Escherichia coli DH10B harboring beta-lactamase KPC-2 T237L mutant by agar dilution method in presence of beta-lactamase inhibitor Tazobactam; format: functional; conditions: K-12 DH10B; how it was run: as §4
Klebsiella pneumoniae [37] = assay: Activity of Klebsiella pneumoniae 1534 beta-lactamase KPC-2 T237A mutant by spectrophotometric analysis
How it was run: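 Purified KPC-2 variant enzymes (periplasmic lysate from E. coli, preparative isoelectric focusing). Hydrolysis followed by diode-array spectrophotometry in 10 mM PBS, pH 7.4, room temperature. Enzyme at 10 nM with substrate in molar excess for pseudo-first-order conditions. Vmax and Km came from a nonlinear least-squares Michaelis-Menten fit.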

Escherichia coli [38] = assay: Antimicrobial activity against Escherichia coli DH10B harboring beta-lactamase KPC-2 T237D mutant by agar dilution method in presence of beta-lactamase inhibitor Tazobactam; format: functional; conditions: K-12 DH10B; how it was run: as §4

SMILES	MIC (Escherichia coli [1]) [µg/mL]	MIC (Escherichia coli [2]) [µg/mL]	MIC (Escherichia coli [3]) [µg/mL]	MIC (Escherichia coli [4]) [µg/mL]	MIC (Klebsiella pneumoniae [5]) [µg/mL]	MIC (Escherichia coli [7]) [µg/mL]	MIC (Escherichia coli [10]) [µg/mL]	MIC (Escherichia coli [11]) [µg/mL]	MIC (Escherichia coli [13]) [µg/mL]	MIC (Escherichia coli [14]) [µg/mL]	MIC (Escherichia coli [15]) [µg/mL]	MIC (Escherichia coli [16]) [µg/mL]	MIC (Escherichia coli [20]) [µg/mL]	MIC (Escherichia coli [21]) [µg/mL]	MIC (Escherichia coli [23]) [µg/mL]	MIC (Escherichia coli [24]) [µg/mL]	MIC (Escherichia coli [25]) [µg/mL]	MIC (Escherichia coli [26]) [µg/mL]	MIC (Escherichia coli [27]) [µg/mL]	MIC (Escherichia coli [28]) [µg/mL]	other results
CC1(C)S[C@@H]2[C@H](NC(=O)[C@H](N)c3ccccc3)C(=O)N2[C@H]1C(=O)O [AMPICILLIN]	128 (≈ 366 µM)	256 (≈ 733 µM)	1 (≈ 2.86 µM)	16 (≈ 45.8 µM)	8190 (≈ 23400 µM)	64 (≈ 183 µM)	1 (≈ 2.86 µM)	16 (≈ 45.8 µM)	4100 (≈ 11700 µM)	1 (≈ 2.86 µM)	1 (≈ 2.86 µM)	32 (≈ 91.6 µM)	16 (≈ 45.8 µM)	256 (≈ 733 µM)	512 (≈ 1470 µM)	4 (≈ 11.4 µM)	16 (≈ 45.8 µM)	64 (≈ 183 µM)	256 (≈ 733 µM)	32 (≈ 91.6 µM)	MIC (Escherichia coli [6]): 1 µg/mL; MIC (Klebsiella pneumoniae [8]): 32 µg/mL (≈ 91.6 µM); MIC (Escherichia coli [9]): 16 µg/mL; MIC (Escherichia coli [12]): 8 µg/mL; MIC (Escherichia coli [17]): 128 µg/mL; MIC (Escherichia coli [18]): 1 µg/mL; MIC (Escherichia coli [19]): 16 µg/mL; MIC (Escherichia coli [22]): 8 µg/mL; MIC (Escherichia coli [29]): 128 µg/mL (≈ 366 µM); MIC (Escherichia coli [30]): 4 µg/mL (≈ 11.4 µM); MIC (Escherichia coli [31]): 64 µg/mL (≈ 183 µM); MIC (Escherichia coli [32]): 128 µg/mL (≈ 366 µM)
CCN1CCN(C(=O)N[C@@H](C(=O)N[C@@H]2C(=O)N3[C@@H]2SC(C)(C)[C@@H]3C(=O)O)c2ccccc2)C(=O)C1=O [PIPERACILLIN]	16 (≈ 30.9 µM)	64 (≈ 124 µM)	1 (≈ 1.93 µM)	8 (≈ 15.5 µM)	1020 (≈ 1980 µM)	16 (≈ 30.9 µM)	2 (≈ 3.86 µM)	4 (≈ 7.73 µM)	1020 (≈ 1980 µM)	2 (≈ 3.86 µM)	1 (≈ 1.93 µM)	8 (≈ 15.5 µM)	4 (≈ 7.73 µM)	64 (≈ 124 µM)	128 (≈ 247 µM)	4 (≈ 7.73 µM)	4 (≈ 7.73 µM)	8 (≈ 15.5 µM)	128 (≈ 247 µM)	8 (≈ 15.5 µM)	MIC (Escherichia coli [33]): 1 µg/mL; MIC (Escherichia coli [34]): 1 µg/mL; MIC (Escherichia coli [35]): 1 µg/mL; MIC (Escherichia coli [36]): 2 µg/mL; Km (Klebsiella pneumoniae [37]): 12 µM; kcat (Klebsiella pneumoniae [37]): 42 s⁻¹; MIC (Escherichia coli [38]): 1 µg/mL; MIC (Escherichia coli [29]): 16 µg/mL (≈ 30.9 µM); MIC (Escherichia coli [30]): 4 µg/mL (≈ 7.73 µM); MIC (Escherichia coli [31]): 8 µg/mL (≈ 15.5 µM); MIC (Escherichia coli [32]): 32 µg/mL (≈ 61.8 µM)
